Results published in publication PMC12236005 (Journal of Nanobiotechnology, 2025).

What was measured:
[1] = In vivo distribution of Cy5.5-labeled PDCs; set-up: species or system mice
Method in brief: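 Male C57BL/6 mice (10-week-old), sham or MI, received Cy5.5-labelled PDCs by tail-vein injection. A scrambled-peptide (non-targeting) conjugate served as control, and dye-labelled conjugates were normalised to equal fluorescence by UV-Vis. At 2 h and 6 h mice were euthanised. Hearts, lungs, livers, spleens and kidneys were imaged ex vivo and average radiance quantified.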

H2O2 treated H9c2 cells [2] = assay: Intracellular NO, O38 probe; format: cell-based; settings: 4 h treatment, n = 5
Method in brief: (§1)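 H9c2 cells cultured 24 h, then exposed to test compound for 4 h. Stained with a fluorescent probe: DHE for ROS, O38 for NO. Fluorescence microscopy, with mean fluorescence intensity taken per image. n = 5.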

MI mice = format: in vivo, C57BL/6 mice
H2O2 treated H9c2 cells [3] = assay: Intracellular ROS, DHE probe; format: cell-based; settings: DHE staining, 4 h treatment, n = 5
Method in brief: as §1

H9c2 cells [4] = assay: Cell protection under H2O2, CCK-8; format: cell-based; settings: 10 µM equivalent of PBA or/and ISN, 500 µM H2O2, 24 h, n = 5
Method in brief: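 H9c2 cells (high-glucose DMEM, 10% FBS) seeded at 5 × 10^3/well and grown 24 h. Medium then replaced with treatments at 10 µM PBA and/or ISN equivalent, followed by 500 µM H2O2, with PBS as control. After 24 h, cells were given fresh medium containing 10% CCK-8 for 4 h. Supernatant absorbance was read at 450 nm to calculate viability.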

H9c2 cells [5] = assay: Apoptosis by flow cytometry, Annexin V-PI staining; format: cell-based; settings: H9c2 + H2O2, 24 h treatment, n = 3
HUVECs [6] = assay: HUVEC migration; format: cell-based, human; settings: H2O2 treated; scratch assay 24 h and Transwell assay 8 h; n = 5
Method in brief: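 Two formats. Scratch: HUVECs pre-stained with green fluorescent dye and grown to a confluent monolayer. Gap scratched with a pipette tip, then fresh medium with test compound added. Fluorescence images at 0 and 24 h give the percentage of wound area healed. Transwell: 8.0-µm pores, 8 × 10^4 cells in serum-free medium above, 10% FBS medium with test compound below, 8 h. Migrated cells stained with 0.1% crystal violet and counted in five random fields. n = 5.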

H2O2-treated H9c2 cells = assay: Mitochondria-related cell injury probes; format: cell-based; settings: 6 h treatment, n = 5; for mitochondrial membrane potential: JC-10 probe
Method in brief: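 H9c2 cells were seeded and grown 24 h, then treated for 6 h and stained with JC-10. Fluorescence images were taken, and membrane potential was expressed as the ratio of red to green fluorescence intensity. n = 5.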

HUVECs [7] = assay: Western blotting of VEGF, p-eNOS, eNOS; format: cell-based, human; settings: H2O2 treated HUVECs, immunoblot; n = 3
Method in brief: (§2)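 Lysates from HUVECs or H9c2 cells were protein-quantified by BCA. Equal amounts were run on SDS-PAGE and transferred to PVDF. Membranes were blocked with 5% non-fat milk and probed with primary and secondary antibodies. Bands were detected by ECL chemiluminescence and quantified by densitometry. n = 3.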

H2O2 treated H9c2 cells [8] = assay: Intracellular ONOO-/RNS, O58 probe; format: cell-based; settings: 4 h treatment, n = 5
Method in brief: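 H9c2 cells (high-glucose DMEM, 10% FBS) were seeded and grown 24 h, then treated 4 h. Cells were stained with BBoxiProbe O58 for ONOO−, imaged by fluorescence microscopy, and mean fluorescence intensity was quantified. n = 5.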

H9c2 cells [9] = assay: Western blotting of oxidative stress, inflammation and apoptosis proteins; format: cell-based; settings: H2O2 treated H9c2 cells, n = 3
Method in brief: as §2

[10] = DLS and TEM of self-assembled nanoaggregates; format: physicochemical; settings: self-assembly in aqueous solution; TEM images and DLS
HUVECs [11] = assay: HUVEC survival under oxidative stress; format: cell-based, human; settings: H2O2, calcein-AM/PI staining and CCK-8 assay; n = 5
Method in brief: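 CCK-8: 5 × 10^3 cells/well plated 24 h, then medium with test compound (10 µM equivalent of PBA and/or ISN) and 500 µM H2O2 (PBS control). After 24 h, 10% CCK-8 for 4 h, absorbance at 450 nm. Live/dead: 1 × 10^5 cells/well plated 24 h, treated 24 h, calcein AM/PI stain 30 min, fluorescence imaging, dead/live ratio quantified. n = 5.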

HUVECs [12] = assay: HUVEC tube formation assay; format: cell-based, human; settings: H2O2-treated HUVECs on Matrigel, 6 h; n = 5
Method in brief: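 HUVECs (2.5 × 10^4 per well) seeded on Matrigel-coated wells with test compound and incubated 6 h. Bright-field images from five random fields scored for tube length, branching length and junction number. n = 5.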

cells = assay: NO release from culture medium of cells, Griess assay; format: cell-based; settings: PDCs 10 µM
Method in brief: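 PDCs (10 µM) were incubated with cells pretreated with PBS or H2O2 for 24 h. NO in the culture medium was measured by Griess assay at 0 h and 24 h.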

HUVECs [13] = assay: Intracellular ROS, NO and RNS probes in HUVECs; format: cell-based, human; settings: H2O2 treated HUVECs, O38 probe; n = 5
Method in brief: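 HUVECs (endothelial cell medium, 5% FBS plus growth supplements) were seeded and grown 24 h, then treated 4 h. Cells were stained with BBoxiProbe O38 for NO, imaged by fluorescence microscopy, and mean fluorescence intensity was quantified. Mean ± SEM, n = 5.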

H9c2 cells [14] = assay: Mitochondria TEM and cellular ATP; format: cell-based
DPPH assay = settings: PDCs 0-200 µM, DPPH 500 µM, 30 min in darkness, absorbance 517 nm; n = 3
Method in brief: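 DPPH solution (500 µM before mixing) was combined with PDC solutions at 0, 5, 10, 25, 50, 100 and 200 µM and kept 30 min in darkness. Absorbance was read at 517 nm and scavenged DPPH calculated. Mean ± SEM, n = 3.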

ABTS assay = settings: test kit; n = 3
[15] = immunofluorescence, 28 days after MI, n = 4

Question: With CSTSMLKAC [Cy5.5-CTP-PBA-ISN] as the molecule, how does the “fluorescent signal of infarcted hearts” value ([1]; MI mice, 2 h after injection via tail veins, ex vivo imaging) read?
Answer: bright fluorescent signal

Question: Which “intracellular level of NO” value (H2O2 treated H9c2 cells [2]) does the source give for `O=[N+]([O-])O[C@@H]1CO[C@H]2[C@@H]1OC[C@@H]2O` [ISN, isosorbide mononitrate, reference compound] here?
Answer: significantly increased the intracellular level of NO

Question: And the “ROS in heart tissue” value (MI mice; DHE staining, day 1 after MI, i.v. 200 µg/kg equivalent of ISN, n = 4)?
Answer: little effects on tissue abundance of ROS

Question: And the “RNS in heart tissue” value (MI mice; O56 staining, day 1 after MI, i.v. 200 µg/kg equivalent of ISN, n = 4)?
Answer: promoted vast generation of RNS

Question: What about the “angiogenesis in the border zone of infarct region (CD31+ capillaries, α-SMA+ arterioles)” value (MI mice; [15]) of the same molecule?
Answer: didn’t have any effects of neovascularization

Question: And the “intracellular ROS level” value (H2O2 treated H9c2 cells [3])?
Answer: did not change the level of ROS inside cells

Question: What about the “viability of H9c2 challenged with H2O2” value (H9c2 cells [4]) of the same molecule?
Answer: increased the loss of myocytes

Question: What about the apoptosis percentage (H9c2 cells [5]) of the same molecule?
Answer: 32.2%

Question: And the “migration of HUVECs” value (HUVECs [6])?
Answer: barely promoted the H2O2-inhibited migration of HUVECs

Question: And the mitochondrial membrane potential (H2O2-treated H9c2 cells)?
Answer: negligible influence on the restoration of mitochondrial membrane potential

Question: What about the “expression of VEGF and p-eNOS/eNOS ratio” value (HUVECs [7]) of the same molecule?
Answer: nor did it reverse the downregulated expression of angiogenesis-related proteins

Question: What about the “intracellular concentration of peroxynitrite (ONOO-) / RNS” value (H2O2 treated H9c2 cells [8]) of the same molecule?
Answer: dramatically elevated the intracellular concentration of peroxynitrite

Question: Which “intracellular ROS level” value (H2O2 treated H9c2 cells [3]) does the source give for `OCc1ccc(O)cc1` [4-HBA, 4-hydroxybenzyl alcohol] here?
Answer: mitigate intracellular ROS in a concentration-dependent manner

Question: With CSTSMLKAC [CTP-PBA] as the molecule, how does the “viability of H9c2 challenged with H2O2” value (H9c2 cells [4]) read?
Answer: only partially restored the viability of H9c2

Question: What about the apoptosis percentage (H9c2 cells [5]) of the same molecule?
Answer: 20.3%

Question: What about the mitochondrial membrane potential (H2O2-treated H9c2 cells) of the same molecule?
Answer: limited effects

Question: What about the “intracellular concentration of peroxynitrite (ONOO-) / RNS” value (H2O2 treated H9c2 cells [8]) of the same molecule?
Answer: downregulation of RNS inside cells

Question: Which “TNF-α and IL-6 protein expression” value (H9c2 cells [9]; immunoblot) does the source give for CSTSMLKAC [CTP-PBA-ISN] here?
Answer: capably reversed such elevation

Question: What about the “intracellular expression of Nrf2, HO-1 and NQO-1” value (H9c2 cells [9]; immunoblot) of the same molecule?
Answer: downregulated intracellular expression of Nrf2, HO-1 and NQO-1

Question: And the “expression of BAX, Caspase3 and Bcl-2” value (H9c2 cells [9]; western blotting)?
Answer: most effective in downregulation of apoptosis proteins (BAX, Caspase3) and upregulation of anti-apoptosis protein (Bcl-2)

Question: And the “accumulation in other organs” value ([1]; sham and MI animals, extended time after injections, n = 3)?
Answer: accumulated in the kidneys, livers, and lungs

Question: And the “diameter of spherical nanoaggregates” value [10]?
Answer: 47 ± 4 nm

Question: What about the “bio-viability and apoptosis of HUVECs under oxidative stress” value (HUVECs [11]) of the same molecule?
Answer: most effective in maintaining bio-viability and inhibiting apoptosis

Question: What about the “intracellular level of NO” value (H2O2 treated H9c2 cells [2]) of the same molecule?
Answer: significantly increased the intracellular level of NO

Question: And the “tube formation (pseudopod length, number of junction, degree of branch)” value (HUVECs [12])?
Answer: facilitated recovery in pseudopod length, number of junction and degree of branch

Question: And the “NO concentration in culture medium” value (cells; cells treated with H2O2, 24 h)?
Answer: significantly increased NO concentration

Question: What about the “NO release in culture medium” value (cells; cells without H2O2 treatment, 24 h) of the same molecule?
Answer: moderated NO release

Question: And the “intracellular NO delivery” value (HUVECs [13])?
Answer: maximizing intracellular NO delivery

Question: What about the “fibrotic area and infarct wall thickness” value (MI mice; Masson's trichrome, 28 days after MI, n = 4) of the same molecule?
Answer: reduced fibrotic area and increased infarct wall thickness

Question: And the “ultrastructure of myocardial mitochondria” value (MI mice; TEM of tissue slices, 3 days after MI)?
Answer: ameliorated myocardial fiber rupture, mitochondrial damage and increased mitochondrial numbers

Question: And the “apoptosis cardiomyocytes in infarcted myocardial tissue” value (MI mice; TUNEL staining, 3 days after MI, n = 4)?
Answer: lowest number of apoptosis cardiomyocytes

Question: What about the “cross-sectional area of cardiomyocytes” value (MI mice; WGA staining, 28 days after MI, n = 5) of the same molecule?
Answer: smaller cross-sectional area of cardiomyocytes

Question: And the “OS proteins (NRF2, HO-1, NQO-1) and pro-inflammation cytokines (TNF-α, IL-6) in the heart” value (MI mice; Western blot, 1 day after MI, n = 3)?
Answer: significant decrease

Question: What about the “protein expressions of CS, IDH2 and OGDH in heart tissues” value (MI mice; immunoblot, 3 days after MI, n = 3) of the same molecule?
Answer: facilitated recovery of these downregulated mitochondria related rate-limiting enzymes

Question: And the “angiogenesis in the border zone of infarct region (CD31+ capillaries, α-SMA+ arterioles)” value (MI mice; [15])?
Answer: greatly promoted

Question: And the “macrophage phenotype (CD86 / CD206)” value (MI mice; [15])?
Answer: established a M2-dominant macroenvironment

Question: What about the infarct area (MI mice; n = 3) of the same molecule?
Answer: greatly reduced

Question: And the “viability of H9c2 challenged with H2O2” value (H9c2 cells [4])?
Answer: potent preservation of cell survival

Question: And the apoptosis percentage (H9c2 cells [5])?
Answer: 15.6%

Question: And the “migration of HUVECs” value (HUVECs [6])?
Answer: migration to the level similar to those of H2O2-untreated control

Question: What about the ATP content (H9c2 cells [14]; H9c2 under H2O2, ATP assay kit, n = 3) of the same molecule?
Answer: increased ATP content

Question: And the structure of mitochondria (H9c2 cells [14]; H9c2 under H2O2, TEM)?
Answer: preserved the normal structure of mitochondria

Question: And the cytoplasmic calcium level (H2O2-treated H9c2 cells; Fluo-4 AM staining)?
Answer: reversed the abnormal elevation of cytoplasmic calcium level

Question: And the mitochondrial membrane potential (H2O2-treated H9c2 cells)?
Answer: potently restored the cross-membrane potential of mitochondria

Question: And the “mitochondrial ROS” value (H2O2-treated H9c2 cells; MitoSOX staining)?
Answer: most effective in blocking the H2O2-induced overproduction of ROS in mitochondria

Question: And the “free radical clearance, DPPH assay” value (DPPH assay)?
Answer: dose-dependent manner

Question: And the “expression of VEGF and p-eNOS/eNOS ratio” value (HUVECs [7])?
Answer: remarkably upregulated

Question: What about the “ROS clearance, ABTS assay” value (ABTS assay) of the same molecule?
Answer: dose-dependent manner

Question: What about the “intracellular concentration of peroxynitrite (ONOO-) / RNS” value (H2O2 treated H9c2 cells [8]) of the same molecule?
Answer: did not increase the intracellular concentration of RNS
